Measurements: ChEMBL document CHEMBL4402513, “Bio-Inspired Dual-Selective BCL-2/c-MYC G-Quadruplex Binders: Design, Synthesis, and Anticancer Activity of Drug-like Imidazo[2,1-i]purine Derivatives” (J Med Chem, 2020)
pIC50, pKd: −log10 of the molar value. Activity calls are given as the source filed them. No cut-off for these calls is given here.

What was measured:
Quadruplex DNA [1] = assay: Binding affinity to synthetic BCL2 G4 quadruplex DNA assessed as change in melting temperature at 10 molar equiv to DNA measured after 10 mins by circular dichroism melting analysis; type: nucleic-acid assay
How it was run: (§1)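 CD melting of folded DNA (G4 10 µM, duplex 15 µM) in 20 mM KCl, 5 mM KH2PO4 (pH 7.0), without and with 10 molar equivalents of ligand. Tm was taken from curve fitting, and ΔTm = Tm(DNA+ligand) − Tm(DNA). Runs were done in triplicate and averaged.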

Jurkat [2] = assay: Induction of apoptosis in human Jurkat cells assessed as viable cells at 25 uM measured after 48 hrs by Annexin V-FITC/propidium iodide staining based flow cytometry (reference value: 97%); type: functional; conditions: read-out: Activity
Jurkat [3] = assay: Induction of apoptosis in human Jurkat cells assessed as late apoptotic cells at 25 uM measured after 48 hrs by Annexin V-FITC/propidium iodide staining based flow cytometry (reference value: 1.4%); type: functional
Quadruplex DNA [4] = assay: Binding affinity to human telomeric 23 G4 quadruplex DNA assessed as change in melting temperature at 10 molar equiv to DNA measured after 10 mins by circular dichroism melting analysis; type: nucleic-acid assay; how it was run: as §1
Jurkat [5] = assay: Down regulation of c-MYC mRNA expression in human Jurkat cells at 25 uM measured after 24 hrs by RT-qPCR analysis relative to control; type: functional
How it was run: (§2)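 Jurkat cells were treated 24 h at 25 µM, and total RNA was extracted with TRI Reagent. 0.5 µg RNA was reverse transcribed with MMLV RT and random primers (22 °C 10 min, 42 °C 60 min). SYBR qPCR ran 40 cycles (95/59/72 °C) in duplicate with GAPDH as reference. Relative expression was calculated by the […] method from at least three independent experiments.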

[6] = Binding affinity to synthetic 20-mer hairpin duplex DNA assessed as change in melting temperature at 10 molar equiv to DNA measured after 10 mins by circular dichroism melting analysis; how it was run: as §1
Quadruplex DNA [7] = assay: Binding affinity to synthetic c-MYC G4 quadruplex DNA assessed as change in melting temperature at 10 molar equiv to DNA measured after 10 mins by circular dichroism melting analysis; type: nucleic-acid assay; how it was run: as §1
Jurkat [8] = assay: Down regulation of BCL2 mRNA expression in human Jurkat cells at 25 uM measured after 24 hrs by RT-qPCR analysis relative to control; type: functional; how it was run: as §2
Jurkat [9] = assay: Down regulation of BCL2 expression in human Jurkat cells at 25 uM measured after 24 hrs by Western blot analysis relative to control; type: functional
How it was run: (§3)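 Jurkat cells treated 24 h at 25 µM were lysed in 50 mM Hepes pH 7.4, 50 mM NaCl, 1% Triton with protease inhibitors. Protein was quantified by Bradford and run on 10% SDS-PAGE to nitrocellulose. Blots were probed with anti-Bcl-2, anti-c-Myc and anti-β-actin and detected by ECL. Densitometry was normalised to β-actin and expressed as % of control; three independent experiments.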

Jurkat [10] = assay: Induction of apoptosis in human Jurkat cells assessed as early apoptotic cells at 25 uM measured after 48 hrs by Annexin V-FITC/propidium iodide staining based flow cytometry (reference value: 0.3%); type: functional
Jurkat [11] = assay: Cytotoxicity against human Jurkat cells assessed as cell viability at 50 uM measured after 48 hrs by combined MTT and trypan blue staining based cell counting assay relative to control; type: functional; conditions: read-out: Activity
How it was run: (§4)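 Cells were seeded at 10^4/well (HDF 10^3), grown 24 h, then treated 48 h at 5–100 µM in 0.5% v/v DMSO. Read-outs were MTT (1 h, 37 °C, absorbance 550 nm; Jurkat handled by centrifugation) combined with trypan blue live/dead counting into a survival index versus untreated cells. IC50 came from nonlinear regression, n = 6 per experiment ×3 (n = 18), mean ± SEM.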

Jurkat [12] = assay: Down regulation of c-MYC expression in human Jurkat cells at 25 uM measured after 24 hrs by Western blot analysis relative to control; type: functional; how it was run: as §3
Quadruplex DNA [13] = assay: Binding affinity to synthetic c-KIT1 G4 quadruplex DNA assessed as change in melting temperature at 10 molar equiv to DNA measured after 10 mins by circular dichroism melting analysis; type: nucleic-acid assay; how it was run: as §1
Quadruplex DNA [14] = assay: Binding affinity to synthetic BCL2 G4 quadruplex DNA up to 5:1 compound/DNA ratio by 1H-NMR analysis; type: nucleic-acid assay
How it was run: (§5)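 1H NMR titration of G4 DNA at 0.2 mM in H2O/D2O 9:1 containing 5 mM KH2PO4, 20 mM KCl, 0.2 mM EDTA (pH 7.0), with DPFGSE water suppression. Ligand aliquots from 20 mM deutero-DMSO stock were added in the tube up to 5:1 ligand/G4. Imino and aromatic proton shifts were monitored.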

Quadruplex DNA [15] = assay: Binding affinity to synthetic c-MYC G4 quadruplex DNA up to 5:1 compound/DNA ratio by 1H-NMR analysis; type: nucleic-acid assay; how it was run: as §5
Quadruplex DNA [16] = assay: Binding affinity to synthetic Cy5-fluorescently labeled c-MYC G4 quadruplex DNA by microscale thermophoresis method; type: nucleic-acid assay
How it was run: (§6)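 MST with Cy5-labelled oligonucleotides annealed at 1 µM in 5 mM KH2PO4/20 mM KCl (pH 7.0), then diluted in the same buffer with 0.1% Tween. DNA was held at 40 nM. Ligand was serially diluted 1:2 from a 4 mM DMSO stock and mixed 1:1 with DNA, giving 5% final DMSO. Kd was derived from thermophoresis binding curves.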

Quadruplex DNA [17] = assay: Binding affinity to synthetic Cy5-fluorescently labeled BCL2 G4 quadruplex DNA by microscale thermophoresis method; type: nucleic-acid assay; how it was run: as §6
[18] = Binding affinity to synthetic Cy5-fluorescently labeled 20-mer hairpin duplex DNA by microscale thermophoresis method; how it was run: as §6
MCF7 = assay: Cytotoxicity against human MCF7 cells assessed as reduction in cell viability measured after 48 hrs by combined MTT assay; type: functional, cell-based; conditions: MCF7, 48 h; how it was run: as §4
HCT-116 = assay: Cytotoxicity against human HCT116 cells assessed as reduction in cell viability measured after 48 hrs by combined MTT assay; type: functional, cell-based; conditions: HCT-116, 48 h; how it was run: as §4
A-375 = assay: Cytotoxicity against human A375 cells assessed as reduction in cell viability measured after 48 hrs by combined MTT assay; type: functional, cell-based; conditions: A-375, 48 h; how it was run: as §4
Jurkat [19] = assay: Cytotoxicity against human Jurkat cells assessed as reduction in cell viability measured after 48 hrs by combined MTT and trypan blue staining based cell counting assay; type: functional; how it was run: as §4
Quadruplex DNA [20] = assay: Binding affinity to human Cy5-fluorescently labeled telomeric 23 G4 quadruplex DNA by microscale thermophoresis method; type: nucleic-acid assay; how it was run: as §6
Quadruplex DNA [21] = assay: Binding affinity to synthetic Cy5-fluorescently labeled c-KIT1 G4 quadruplex DNA by microscale thermophoresis method; type: nucleic-acid assay; how it was run: as §6
HaCaT = assay: Cytotoxicity against human HaCaT cells assessed as reduction in cell viability measured after 48 hrs by combined MTT assay; type: cell-based; how it was run: as §4
NHDF = assay: Cytotoxicity against HDF cells assessed as reduction in cell viability measured after 48 hrs by combined MTT assay; type: cell-based; conditions: Homo sapiens; how it was run: as §4
Jurkat [22] = assay: Cytotoxicity against human Jurkat cells assessed as reduction in cell viability at 50 uM measured after 48 hrs by combined MTT and trypan blue staining based cell counting assay; type: functional; how it was run: as §4

ΔTm (Quadruplex DNA [1]) [°C] | ΔTm (Quadruplex DNA [4]) [°C] | ΔTm [6] [°C] | ΔTm (Quadruplex DNA [7]) [°C] | ΔTm (Quadruplex DNA [13]) [°C] | Compound | viability at 25 µM (Jurkat [2]) [%] | Activity (Jurkat [3]) [%] | Activity (Jurkat [5]) [%] | Activity (Jurkat [9]) | Activity (Jurkat [10]) [%] | Activity (Jurkat [12]) | other results
9.1 | 2.2 | 6 | 8.7 | 2.9 | CC(C)(C)Nc1c(-c2ccc(N3CCOCC3)cc2)nc2c3ncn(CCN4CCCC4)c3ncn12 | – | – | – | – | – | – | –
2.6 | 0.7 | 0.5 | 1.9 | 1 | CC(C)(C)Nc1c(-c2ccccc2F)nc2c3ncn(CCN4CCOCC4)c3ncn12 | – | – | – | – | – | – | –
6.7 | 2.4 | -0.5 | 12.8 | 2.8 | CN(C)CCCn1cnc2c1ncn1c(NC(C)(C)C)c(-c3ccc(Cl)cc3)nc21 | 0.5 | 99 | 66 | 40% | 0.5 | 50% | Activity (Quadruplex DNA [14]): Active; Activity (Quadruplex DNA [15]): Active; pKd (Quadruplex DNA [16]): 4.59; pKd (Quadruplex DNA [17]): 4.22; Activity [18]: inactive; pIC50 (MCF7): < 4.00; pIC50 (HCT-116): < 4.00; pIC50 (A-375): < 4.00; Activity (Jurkat [19]): Dose-dependent effect; pIC50 (Jurkat [19]): 4.77; Activity (Quadruplex DNA [20]): inactive; Activity (Jurkat [8]): 67%; pKd (Quadruplex DNA [21]): 4.29; pIC50 (HaCaT): < 4.00; pIC50 (NHDF): 4.10; viability at 50 µM (Jurkat [11]): 25%
4.9 | 1 | 1.5 | 2.1 | 1.9 | CC(C)(C)Nc1c(-c2ccc(N3CCOCC3)cc2)nc2c3ncn(CCN4CCOCC4)c3ncn12 | 79 | 9 | 27 | Active | 8 | Active | Activity (Jurkat [22]): Active
2.1 | 0.3 | -0.5 | 1.6 | 1.1 | CC(C)(C)Nc1c(-c2ccc(Cl)cc2)nc2c3ncn(CCN4CCOCC4)c3ncn12 | – | – | – | – | – | – | –

More lines, now with the values behind:

Compound | ΔTm (Quadruplex DNA [1]) [°C] | ΔTm (Quadruplex DNA [4]) [°C] | ΔTm [6] [°C] | ΔTm (Quadruplex DNA [7]) [°C] | ΔTm (Quadruplex DNA [13]) [°C] | viability at 25 µM (Jurkat [2]) [%] | Activity (Jurkat [3]) [%] | Activity (Jurkat [5]) [%] | Activity (Jurkat [9]) | Activity (Jurkat [10]) [%] | Activity (Jurkat [12]) | other results
CN(C)CCCn1cnc2c1ncn1c(NC(C)(C)C)c(-c3ccccc3F)nc21 | 8.2 | 1.2 | 0.2 | 11.5 | 2.6 | 16 | 68 | 56 | Active | 13 | Active | Activity (Jurkat [8]): 43%; viability at 50 µM (Jurkat [11]): 60%
CN(C)CCCOc1ccccc1-c1nc2c3ncn(CCCN(C)C)c3ncn2c1NC(C)(C)C | 7.8 | 5.7 | 3.5 | > 25 | 4.5 | – | – | – | – | – | – | –
CC(C)(C)Nc1c(-c2ccccc2OCCN2CCOCC2)nc2c3ncn(CCN4CCOCC4)c3ncn12 | 1.9 | 0.1 | 1.2 | 1.9 | 0.8 | – | – | – | – | – | – | –
CN(C)CCCn1cnc2c1ncn1c(NC(C)(C)C)c(-c3ccc(N(C)C)cc3)nc21 | 16.9 | 7.2 | – | > 25 | 11.9 | – | – | – | – | – | – | –
